pEC50, pIC50: −log10 of the molar value. Activity calls are given as the source filed them. The calls are words filed in the database; no cut-off is given here.

EC50, IC50 and Activity data for three compounds are collected here from ChEMBL document CHEMBL4152271, “Polypharmacological profile of 1,2-dihydro-2-oxo-pyridine-3-carboxamides in the endocannabinoid system” (Eur J Med Chem, 2018).

One assay deals with Cannabinoid receptor 2 (Homo sapiens, UniProt P34972). As to the kind of experiment: Agonist activity at human CB2 receptor expressed in CHO cell membranes after 90 mins by [35S]GTPgammaS binding assay. The format is functional. In outline: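 Membranes (5 µg) of hCB2-expressing cells in 50 mM Tris-HCl, 3 mM MgCl₂, 0.2 mM EDTA, 100 mM NaCl, 0.5% fatty acid-free BSA, pH 7.4, with 10 µM GDP and 0.1 nM [³⁵S]GTPγS. Kept on ice, started by vehicle or compound, 90 min at 30 °C. Nonspecific binding with 10 µM GTPγS. Filtered on GF/B, radioactivity counted. At least three experiments in triplicate, mean ± SD.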
Chain of Cannabinoid receptor 2 (P34972 whole entry): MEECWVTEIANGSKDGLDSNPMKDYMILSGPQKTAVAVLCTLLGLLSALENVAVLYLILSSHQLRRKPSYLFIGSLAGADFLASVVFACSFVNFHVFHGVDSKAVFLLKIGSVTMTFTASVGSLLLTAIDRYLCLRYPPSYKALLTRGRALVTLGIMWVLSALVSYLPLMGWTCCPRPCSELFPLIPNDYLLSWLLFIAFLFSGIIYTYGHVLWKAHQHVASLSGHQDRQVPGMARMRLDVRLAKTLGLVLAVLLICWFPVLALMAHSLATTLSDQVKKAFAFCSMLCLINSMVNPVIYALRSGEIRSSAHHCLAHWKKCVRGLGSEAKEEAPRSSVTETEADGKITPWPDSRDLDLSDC

In assay [1] the target is T1, Lysophosphatidylserine lipase ABHD12 (Homo sapiens, UniProt Q8N2K0).
T1 sequence (Q8N2K0 whole entry): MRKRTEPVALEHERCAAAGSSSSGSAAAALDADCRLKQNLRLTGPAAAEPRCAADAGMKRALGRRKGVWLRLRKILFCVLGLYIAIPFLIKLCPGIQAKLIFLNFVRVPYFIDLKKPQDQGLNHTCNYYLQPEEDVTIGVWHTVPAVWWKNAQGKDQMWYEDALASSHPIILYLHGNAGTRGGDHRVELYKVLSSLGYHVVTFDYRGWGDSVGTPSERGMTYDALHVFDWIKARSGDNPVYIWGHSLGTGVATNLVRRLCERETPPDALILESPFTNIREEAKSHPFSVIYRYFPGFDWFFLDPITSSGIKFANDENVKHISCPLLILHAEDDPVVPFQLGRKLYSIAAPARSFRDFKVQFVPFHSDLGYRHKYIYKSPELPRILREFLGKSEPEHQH
The experiment in a line: Inhibition of human ABHD12 expressed in HEK293 cells using 2-OG as substrate preincubated for 30 mins followed by substrate addition and measured after 5 mins by liquid scintillation spectroscopic method. The format is cell-based. The method, boiled down:
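Homogenate (40 µg) of HEK293 cells stably transfected with hABHD6 or hABHD12, compound preincubated 30 min at 37 °C in […], 0.1% BSA, pH 7.6. DMSO vehicle; WWL70 10 µM or THL 20 µM as positive controls. 10 µM 2-OG added for 5 min at 37 °C, stopped with CHCl₃:MeOH. Aqueous phase counted; no-enzyme blanks and non-transfected HEK293 hydrolysis subtracted.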

Another assay deals with U-937. As to the kind of experiment: Inhibition of [ethanolamine-1-3H]AEA/unlabeled AEA uptake in human U937 cells preincubated for 15 mins followed by [ethanolamine-1-3H]AEA/unlabeled AEA addition and measured after 15 mins by scintillation counting method. The format is functional, cell-based. In outline: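 Intact U937 cells (0.5x10⁶ per sample) in RPMI, preincubated with compound for 15 min at 37 °C. Then 1 nM [ethanolamine-1-³H]AEA plus unlabeled AEA (final 100 nM) added for 15 min. Stopped by rapid filtration and ice-cold PBS/1% BSA washes, radioactivity counted. At least three experiments in triplicate, mean ± SD.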

The target in a further assay is Cannabinoid receptor 1 (Homo sapiens, UniProt P21554). The experiment in a line: Agonist activity at CB1 receptor in human U251MG cells assessed as upregulation of MICA/B expression at 10 uM after 24 hrs by cytofluorimetric method. The format is functional, cell-based. In outline:
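U251MG glioma cells seeded at 2x10⁴ cells/cm², grown 24h, washed, then exposed to vehicle or compound in complete medium for 24 h. 2x10⁵ cells stained with PE anti-MICA/B or isotype control, 20 min at 4°C, fixed in 1% formaldehyde. Flow cytometry read-out as MFI, 3 independent experiments, mean ± SD, ANOVA with Bonferroni.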

Chain of Cannabinoid receptor 1 (P21554 whole entry): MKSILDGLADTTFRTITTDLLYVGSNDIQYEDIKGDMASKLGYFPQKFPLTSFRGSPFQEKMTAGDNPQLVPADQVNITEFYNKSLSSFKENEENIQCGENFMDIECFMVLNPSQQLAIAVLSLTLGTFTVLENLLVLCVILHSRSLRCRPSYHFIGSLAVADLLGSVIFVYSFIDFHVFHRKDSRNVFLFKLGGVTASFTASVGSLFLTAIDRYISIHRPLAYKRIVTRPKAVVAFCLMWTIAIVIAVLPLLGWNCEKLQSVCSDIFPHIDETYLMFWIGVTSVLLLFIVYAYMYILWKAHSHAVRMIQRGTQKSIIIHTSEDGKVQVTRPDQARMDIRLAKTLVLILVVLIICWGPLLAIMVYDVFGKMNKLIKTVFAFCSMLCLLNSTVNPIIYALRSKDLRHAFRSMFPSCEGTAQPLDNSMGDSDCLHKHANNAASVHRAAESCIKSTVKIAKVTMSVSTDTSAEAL

`Cc1c(Br)cn(Cc2ccc(F)cc2)c(=O)c1C(=O)NC1CCCCCC1` had a pEC50 on Cannabinoid receptor 2 of 8.96. Besides, the values for the pIC50 (in assay [1]; in the assay on U-937) were 5.68 and 6.03, respectively. For the same compound, the result on Cannabinoid receptor 1 was Active.
For `Cc1c(Br)cnc(OCc2ccc(F)cc2)c1C(=O)NC1CCCCCC1` the same measures were 6.16, < 5.00, 6.21 and “Active”.
In the case of `COc1ccc(-c2cn(Cc3ccc(F)cc3)c(=O)c(C(=O)NC3CCCCCC3)c2C)cc1`, the pIC50 in assay [1] was < 5.00; with U-937 it was 6.55. Moreover, the outcome at Cannabinoid receptor 1 was Active.
